The nature of data set [1]: Aqueous solubility in deionized water containing 1.38% DMSO. Type of data set: physicochemical.
Data set [2] in a line: Cytotoxicity against African green monkey Vero cells infected with USUV 3345 isolate Arb276 pretreated with virus for 1 hr followed by infection of cells with compound treated-virus for 20 hrs by MTS assay. Type of data set: toxicity, cell-based. Particulars: chlorocebus sabaeus. A digest of the protocol:
(§1)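 MTS viability assay. Cells were treated under the same conditions as the antiviral assays. Absorbance was expressed as % of medium-only cells, and CC50 was derived from the curve. Seeding densities were 1.2 × 10^4/well for Vero, 1.3 × 10^4/well for A549 and 1.6 × 10^4/well for Huh7. DMEM with 2% FBS.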

The test system of data set [3] is Zika virus. Description: Antiviral activity against ZIKV MR766 infected in African green monkey Vero cells assessed as viral growth inhibition at 0.13 to 100 uM pretreated with cells 2 hrs prior to viral infection by time of addition assay. Type of data set: functional, organism-based. As to conditions: dose 0.13-100 µM. The procedure, abridged: (§2)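 Time-of-addition assay in Vero. Serial dilutions (100 to 0.13 μM) were added to cells 24 h or 2 h before infection, during the 2 h infection, or post-infection for 24 h (USUV) or 30 h (ZIKV). Cells were fixed in cold acetone-methanol (50:50) and infected cells detected by indirect immunostaining. EC50/EC90 came from variable-slope sigmoidal fits; mean of three independent experiments.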

The test system of data set [4] is Zika virus. Description: Antiviral activity against ZIKV MR766 infected in African green monkey Vero cells assessed as viral growth inhibition at 11 to 100 uM pretreated with virus for 1 hr followed by infection of cells with compound treated-virus for 30 hrs by focus reduction assay relative to control. Type of data set: functional. As to conditions: dose 11-100 µM, time 31 hrs. A digest of the protocol:
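Virus (MOI 0.02) preincubated with compound 1 h at 37 °C, then mixture put on Vero cells (1.2 × 10^4/well, seeded the day before) in DMEM with 2% FBS for 30 h (ZIKV) or 20 h (USUV) at 37 °C. Fixed in cold acetone-methanol, foci immunostained with anti-flavivirus E 4G2 antibody and counted. % infection is relative to DMSO-treated wells. Screen used 100, 33 and 11 μM.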

Data set [5] is described as follows: Selectivity index, ratio of CC50 for African green monkey Vero cells infected with USUV 3345 isolate Arb276 to EC50 for USUV 3345 isolate Arb276 infected in African green monkey Vero cells. Type of data set: toxicity, cell-based. As to conditions: read-out: Ratio CC50/EC50.
Data set [6] is described as follows: Solubility in i-propanol at 25 degreeC. Type of data set: physicochemical.
Data set [7] is described as follows: Cytotoxicity against African green monkey Vero cells infected with ZIKV MR766 pretreated with virus for 1 hr followed by infection of cells with compound treated-virus for 30 hrs by MTS assay. The format is toxicity, cell-based. Particulars: chlorocebus sabaeus. The procedure, abridged:
as §1

Data set [8] has as its system Usutu virus. Description: Antiviral activity against USUV 3345 isolate Arb276 infected in African green monkey Vero cells assessed as titer reduction in viral progeny production at 15 uM treated for 2 hrs followed by virus removal and subsequent addition of medium containing compound measured after 48 hrs by focus reduction assay. The format is functional, organism-based. Particulars: time 50.0 hrs. The procedure, abridged:
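Vero cells seeded 6.5 × 10^4/well, exposed in duplicate for 2 h at 37 °C to virus (MOI 0.1) mixed with compound at 5 or 15 μM. After three washes, medium containing compound was added for 48 h. Supernatants were clarified and titred on Vero by focus reduction (USUV, FFU/ml) or plaque assay (ZIKV, PFU/ml). DMSO-matched infected controls; mean of three experiments.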

The subject of data set [9] is Zika virus. Description: Antiviral activity against ZIKV MR766 infected in human Huh-7 cells assessed as reduction in viral replication pretreated with virus for 1 hr followed by infection of cells with compound treated-virus for 30 hrs by focus reduction assay. Type of data set: functional, organism-based. Particulars: for EC50: MR766, Huh-7; for EC90: MR766, Huh-7, time 31 hrs. A digest of the protocol:
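Dose-response: serial dilutions (100 to 0.13 μM) preincubated 1 h at 37 °C with virus (MOI 0.02), then added to cells for 20 h (USUV) or 30 h (ZIKV) in 2% FBS DMEM. Cells per well: Vero 1.2 × 10^4, A549 1.3 × 10^4, Huh7 1.6 × 10^4. Foci immunostained and counted. EC50/EC90 fitted by variable-slope sigmoidal curve, mean of three independent experiments.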

Data set [10] relates to Usutu virus. Description: Antiviral activity against USUV 3345 isolate Arb276 infected in African green monkey Vero cells assessed as viral growth inhibition at 0.13 to 100 uM treated immediately after viral infection for 24 hrs by time of addition assay. Type of data set: functional, organism-based. As to conditions: dose 0.13-100 µM. The procedure, abridged: as §2
For data set [11], the system named is Zika virus. Description: Antiviral activity against ZIKV MR766 infected in African green monkey Vero cells assessed as reduction in plaque formation pretreated with virus for 1 hr followed by infection of cells with compound treated-virus for 2 hrs and further treatment of compound for 72 hrs by crystal violet staining based assay. Type of data set: functional, organism-based. As to conditions: time 75.0 hrs. A digest of the protocol: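 Plaque reduction assay. Vero cells were seeded 6 × 10^4/well. ZIKV (MOI 0.005) was preincubated with serial compound dilutions for 1 h at 37 °C, then adsorbed on cells for 2 h. After two washes, cells were overlaid with 1.2% methylcellulose in DMEM for 72 h, then fixed and stained with 0.1% crystal violet for 30 min. Plaques counted; EC50/EC90 from variable-slope sigmoidal fits.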

Values after ≈ are worked out from the molar mass of the structure shown. Active and inactive are the calls of the source. The rule behind the calls is not given here.

Broadly, the solubility is how much of the substance goes into solution per volume. As a reminder, the CC50 is the concentration that lowers cell viability or growth by half. For orientation: EC50 means the concentration needed to bring the measured effect to its halfway point. For orientation: EC90 means the point of the concentration-response curve where the effect stands at 90%.

`O=C1[C@@H]2CCCN2[C@@H](c2ccc([C@H]3C[C@@H](O)[C@@H](CO)O3)cc2)N1c1ccc([N+](=O)[O-])cc1`: the solubility in data set [1] was over 947 µg/mL; in data set [6], 7320 µg/mL (≈ 16.7 mM). Moreover, the CC50 at 21 h in data set [2] was over 500 µM. The outcome in the data set on Zika virus [3] was inactive. For the same compound, in the data set on Zika virus [4], the “inhibition (INH)” value came out at 100%. Also, the selectivity ratio in data set [5] was over 198. Moreover, the CC50 at 31 h in data set [7] was over 500 µM. The result in the data set on Usutu virus [8], in the data set with Usutu virus [10] and with Zika virus [11] was Active. The concentration giving a half-maximal response (EC50) with Zika virus [9] is 2.26 µM. The concentration for an effect of 90% (EC90) with Zika virus [9] turned out to be 4.26 µM.
Take `O=C1C[C@H](c2ccc([C@H]3N(c4ccc([N+](=O)[O-])cc4)C(=O)[C@@H]4CCCN43)cc2)O[C@@H]1CO`: the results for the solubility in data set [1] and in data set [6] were over 897 µg/mL and 8570 µg/mL (≈ 19.6 mM), respectively. Further, in data set [2], the CC50 at 21 h is over 500 µM. In addition, the outcome in the data set with Zika virus [3] was inactive. In addition, the “inhibition (INH)” value in the data set on Zika virus [4] is 100%. In addition, the selectivity ratio in [5] is over 181. In addition, in data set [7], the CC50 at 31 h is over 500 µM. For the same compound, the result with Usutu virus [8], in the data set with Usutu virus [10] and in the data set with Zika virus [11] was Active. For the same compound, the EC50 in the data set with Zika virus [9] came to 2.36 µM. Further, the EC90 in the data set on Zika virus [9] was determined as 4.19 µM.

The record behind these values is ChEMBL document CHEMBL5325402, “Exploration of novel hexahydropyrrolo[1,2-e]imidazol-1-one derivatives as antiviral agents against ZIKV and USUV” (Eur J Med Chem, 2023).
